In ChEMBL document CHEMBL1144291, “Synthesis of 9-(2-beta-C-methyl-beta-d-ribofuranosyl)-6-substituted purine derivatives as inhibitors of HCV RNA replication” (Bioorg Med Chem Lett, 2005):

What was measured:
[1] = tested on: Hepatitis C virus; experiment: Inhibition of hepatitis C virus RNA replication in a subgenomic replicon cell line; type: functional, organism-based, Hepacivirus hominis
Outline: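 HCV subgenomic replicon cells exposed to compound for 48 h; relative HCV replicon RNA then measured by luciferase reporter assay.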

[2] = tested on: Hepatitis C virus; experiment: Cytotoxicity concentration to inhibit hepatitis C virus RNA replication in a subgenomic replicon cell line; type: functional, Hepacivirus hominis
Outline: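 MTS assay run on samples set up in parallel with the HCV subgenomic replicon cultures.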

CN(O)c1ncnc2c1ncn2C1O[C@H](CO)[C@@H](O)[C@@]1(C)O (stereo not given in full)
EC50 [1]: 4 µM | CC50 [2]: 300 µM

CC(C)NC(=O)N(O)c1ncnc2c1ncn2C1O[C@H](CO)[C@@H](O)[C@@]1(C)O (stereo not given in full)
EC50 [1]: 6 µM | CC50 [2]: 300 µM

CCNC(=O)Nc1ncnc2c1ncn2C1O[C@H](CO)[C@@H](O)[C@@]1(C)O (stereo not given in full)
EC50 [1]: 80 µM | CC50 [2]: 300 µM

CCOc1ncnc2c1ncn2C1O[C@H](CO)[C@@H](O)[C@@]1(C)O (stereo not given in full)
EC50 [1]: 13 µM | CC50 [2]: 300 µM

C[C@]1(O)C(n2cnc3c2NCN=C3NOCCO)O[C@H](CO)[C@H]1O (stereo not given in full)
EC50 [1]: 80 µM | CC50 [2]: 300 µM

CSc1ncnc2c1ncn2C1O[C@H](CO)[C@@H](O)[C@@]1(C)O (stereo not given in full)
EC50 [1]: 11 µM | CC50 [2]: 300 µM

C[C@]1(O)C(n2cnc3c(-c4ccco4)ncnc32)O[C@H](CO)[C@H]1O (stereo not given in full)
EC50 [1]: 275 µM | CC50 [2]: 300 µM

C[C@]1(O)C(n2cnc3c(O)ncnc32)O[C@H](CO)[C@H]1O (stereo not given in full)
EC50 [1]: 8 µM | CC50 [2]: 300 µM

C[C@]1(O)C(n2cnc3c(N(O)C(=O)Nc4ccccc4)ncnc32)O[C@H](CO)[C@H]1O (stereo not given in full)
EC50 [1]: 1.8 µM | CC50 [2]: 300 µM

C[C@]1(O)C(n2cnc3c(C(=N)N)ncnc32)O[C@H](CO)[C@H]1O (stereo not given in full)
EC50 [1]: 100 µM | CC50 [2]: 300 µM

C[C@]1(O)C(n2cnc3c(N(O)C(=O)OCc4ccccc4)ncnc32)O[C@H](CO)[C@H]1O (stereo not given in full)
EC50 [1]: 20 µM | CC50 [2]: 300 µM

COc1ncnc2c1ncn2C1O[C@H](CO)[C@@H](O)[C@@]1(C)O (stereo not given in full)
EC50 [1]: 9 µM | CC50 [2]: 300 µM

CCNc1ncnc2c1ncn2C1O[C@H](CO)[C@@H](O)[C@@]1(C)O (stereo not given in full)
EC50 [1]: 8 µM | CC50 [2]: 300 µM

C[C@]1(O)C(n2cnc3c(NCCN)ncnc32)O[C@H](CO)[C@H]1O (stereo not given in full)
EC50 [1]: 25 µM | CC50 [2]: 300 µM

CCOc1ncnc2c1ncn2C1O[C@H](COP(=O)(OCCSC(C)=O)OCCSC(C)=O)[C@@H](O)[C@@]1(C)O (stereo not given in full)
EC50 [1]: 0.08 µM | CC50 [2]: 300 µM

CCNC(=O)N(OC)c1ncnc2c1ncn2C1O[C@H](CO)[C@@H](O)[C@@]1(C)O (stereo not given in full)
EC50 [1]: 80 µM | CC50 [2]: 300 µM

CON(C)c1ncnc2c1ncn2C1O[C@H](CO)[C@@H](O)[C@@]1(C)O (stereo not given in full)
EC50 [1]: 33 µM | CC50 [2]: 300 µM

CCONc1ncnc2c1ncn2C1O[C@H](CO)[C@@H](O)[C@@]1(C)O (stereo not given in full)
EC50 [1]: 30 µM | CC50 [2]: 300 µM

CCOc1ccccc1CNc1ncnc2c1ncn2C1O[C@H](CO)[C@@H](O)[C@@]1(C)O (stereo not given in full)
EC50 [1]: 50 µM | CC50 [2]: 250 µM

C[C@]1(O)C(n2cnc3c(-c4cccs4)ncnc32)O[C@H](CO)[C@H]1O (stereo not given in full)
EC50 [1]: 80 µM | CC50 [2]: 200 µM

C[C@]1(O)C(n2cnc3c(C(=N)NO)ncnc32)O[C@H](CO)[C@H]1O (stereo not given in full)
EC50 [1]: 100 µM | CC50 [2]: 300 µM

C[C@]1(O)C(n2cnc3c(N4CCOCC4)ncnc32)O[C@H](CO)[C@H]1O (stereo not given in full)
EC50 [1]: 100 µM | CC50 [2]: 300 µM

C[C@]1(O)C(n2cnc3c(NCCC(N)=O)ncnc32)O[C@H](CO)[C@H]1O (stereo not given in full)
EC50 [1]: 150 µM | CC50 [2]: 300 µM

C[C@]1(O)C(n2cnc3c2NCN=C3NCCO)O[C@H](CO)[C@H]1O (stereo not given in full)
EC50 [1]: 60 µM | CC50 [2]: 300 µM

CCNC(=O)N(O)C1=NCNc2c1ncn2C1O[C@H](CO)[C@@H](O)[C@@]1(C)O (stereo not given in full)
EC50 [1]: 200 µM | CC50 [2]: 300 µM

C[C@]1(O)C(n2cnc3c(NOCCO)ncnc32)O[C@H](CO)[C@H]1O (stereo not given in full)
EC50 [1]: 80 µM | CC50 [2]: 300 µM

C[C@]1(O)C(n2cnc3c2NCN=C3N(CCO)CCO)O[C@H](CO)[C@H]1O (stereo not given in full)
EC50 [1]: 20 µM | CC50 [2]: 300 µM

CCNC(=O)N(O)c1ncnc2c1ncn2C1O[C@H](CO)[C@@H](O)[C@@]1(C)O (stereo not given in full)
EC50 [1]: 2.2 µM | CC50 [2]: 200 µM

C[C@]1(O)C(n2cnc3c(-c4ccsc4)ncnc32)O[C@H](CO)[C@H]1O (stereo not given in full)
EC50 [1]: 300 µM | CC50 [2]: 300 µM

C[C@@]1(O)[C@H](O)[C@@H](CO)O[C@H]1n1cnc2c(N)ncnc21
EC50 [1]: 0.3 µM | CC50 [2]: 300 µM

C[C@]1(O)C(n2cnc3c(N4CCCS4)ncnc32)O[C@H](CO)[C@H]1O (stereo not given in full)
EC50 [1]: 15 µM | CC50 [2]: 200 µM

CN(C)c1ncnc2c1ncn2C1O[C@H](CO)[C@@H](O)[C@@]1(C)O (stereo not given in full)
EC50 [1]: 9 µM | CC50 [2]: 300 µM

CC1(C)OCC(CNc2ncnc3c2ncn3C2O[C@H](CO)[C@@H](O)[C@@]2(C)O)O1 (stereo not given in full)
EC50 [1]: 300 µM | CC50 [2]: 300 µM

CC(CNC1=NCNc2c1ncn2C1O[C@H](CO)[C@@H](O)[C@@]1(C)O)c1ccccc1 (stereo not given in full)
EC50 [1]: 25 µM | CC50 [2]: 300 µM

COC(=O)N(O)c1ncnc2c1ncn2C1O[C@H](CO)[C@@H](O)[C@@]1(C)O (stereo not given in full)
EC50 [1]: 3 µM | CC50 [2]: 250 µM

C[C@]1(O)C(n2cnc3c(C(=N)S)ncnc32)O[C@H](CO)[C@H]1O (stereo not given in full)
EC50 [1]: 120 µM | CC50 [2]: 300 µM

CONc1ncnc2c1ncn2C1O[C@H](CO)[C@@H](O)[C@@]1(C)O (stereo not given in full)
EC50 [1]: 4 µM | CC50 [2]: 300 µM

C[C@]1(O)C(n2cnc3c(NO)ncnc32)O[C@H](CO)[C@H]1O (stereo not given in full)
EC50 [1]: 1.8 µM | CC50 [2]: 300 µM

COc1ncnc2c1ncn2C1O[C@H](COP(=O)(OCCSC(=O)C(C)(C)C)OCCSC(=O)C(C)(C)C)[C@@H](O)[C@@]1(C)O (stereo not given in full)
EC50 [1]: 0.1 µM | CC50 [2]: 300 µM

CCC(=O)N(O)c1ncnc2c1ncn2C1O[C@H](CO)[C@@H](O)[C@@]1(C)O (stereo not given in full)
EC50 [1]: 3.3 µM | CC50 [2]: 300 µM

CNCCN(C)c1ncnc2c1ncn2C1O[C@H](CO)[C@@H](O)[C@@]1(C)O (stereo not given in full)
EC50 [1]: 200 µM | CC50 [2]: 300 µM

C[C@]1(O)C(n2cnc3c(NCC4CCCO4)ncnc32)O[C@H](CO)[C@H]1O (stereo not given in full)
EC50 [1]: 300 µM | CC50 [2]: 300 µM

COC(=N)c1ncnc2c1ncn2C1O[C@H](CO)[C@@H](O)[C@@]1(C)O (stereo not given in full)
EC50 [1]: 120 µM | CC50 [2]: 300 µM

CSc1cccc(Nc2ncnc3c2ncn3C2O[C@H](CO)[C@@H](O)[C@@]2(C)O)c1 (stereo not given in full)
EC50 [1]: 300 µM | CC50 [2]: 300 µM

CNc1ncnc2c1ncn2C1O[C@H](CO)[C@@H](O)[C@@]1(C)O (stereo not given in full)
EC50 [1]: 1 µM | CC50 [2]: 300 µM
